This note sets out measurements from the EternaBench riboswitch data.

The test system of the data set is MS2 coat protein. As to the kind of experiment: apparent Kd, MS2 coat protein; higher = weaker binding; RNA-MaP array; theophylline 2 mM where present. The method, boiled down: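 Stalled E. coli RNA polymerase produced the designs on Illumina sequencing-chip clusters. SNAP-549-labelled MS2 coat protein was added from 0.7 or 1.5 nM, doubling to 3 µM, without and then with constant ligand, in 100 mM Tris-HCl pH 7.5, 80 mM KCl, 4 mM MgCl2, BSA, DTT, yeast tRNA and Tween-20. The apparent Kd is the median of filtered per-cluster fits of green signal normalised to red-channel RNA signal and control-cluster median Fmax.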

[1] abbreviates: designed as: ON switch for theophylline, no ligand.
Where [2] appears, read: ligand present: theophylline, designed as: ON switch for theophylline.
Setting [3] is: designed as: OFF switch for theophylline, no ligand.
[4] abbreviates: ligand present: theophylline, designed as: OFF switch for theophylline.

What is called apparent Kd is the concentration giving half-maximal binding under the conditions of the assay. On to “ACGACGCAUACAGAUACCAGUAGAACAUGAGGAUCACCCAUGUCUGAGGCGCUCCGCCACUGCCCUUGGCAGCUGUAUGCGUCAG”, for which the “apparent Kd” value by setting is: under setting [1], 9.7 nM; under setting [2], 14.2 nM.

With “GAGCUGAUGUAGAGCGAAUAUUCGAGAGAUACCAGUACAGAAAUGUACCCUUGGCAGCUCAACUUUACAUGAGGAUCACCCAUGU”, the “apparent Kd” value reads like this: under setting [3], 13.7 nM; under setting [4], 25 nM.

Consider “UGACGAUACCUGGAUACCAGCGACAUGAGGAUCACCCAUGUAUGAGGAUCAGCCAUGUUAUGCCCUUGGCAGCCACGAAGGUCUU”, for which the “apparent Kd” value stood at 33 nM under setting [3] and 224 nM under setting [4].

As for “AGCCCAUUACAUGAGGAUCACCCAUGUGAUACCAGUCAGGAAACUGACCCUUGGCAGCGCAUGAGGAUCACCCAUGCGCUGGGCA”, the “apparent Kd” value under setting [3] came to 12 nM and the “apparent Kd” value under setting [4] is 11.4 nM.

Regarding “ACGACGCAUAGUGAUACCAGUAGAACAUGAGGAUCACCCAUGUCAGAUAUGUUCUAAUACUGCCCUUGGCAGCACUAUGCGUCAG”, the “apparent Kd” value amounted to 260 nM under setting [1] and 134 nM under setting [2].

With “ACUAGUUGUGCAGAUACCAGACAUGAGGAUCACCCAUGUUUGGGAUCUAAUGAUCAUCUUGUCCCUUGGCAGCUGUACAUCUAGA”, the “apparent Kd” value by setting is: under setting [3], 78.5 nM; under setting [4], 33.9 nM.

On to “AAACGUUGCUCAGAUACCAGACAUGAGGAUCACCCAUGUACCAAGGUACCCGAAAGGAAUGUCCCUUGGCAGCUGAGCAACGAAA”, for which the “apparent Kd” value is, setting by setting: under setting [3], 9.57 nM; under setting [4], 21.6 nM.

For “AAUGAACAUGAGGAUCACCCAUGUCGUGAUACCAGCCGUAAGAGUGGCCCUUGGCAGCGCCAUGAGGACAACAACAUACAUGAGG”, the “apparent Kd” value is, setting by setting: under setting [1], 24.3 nM; under setting [2], 27 nM.

As for “GGUAUUGGAACAGAUACCAGUAUCUGUUGAUCCUACAUGAGGAUCACCCAUGUUAGAAAGUACCCUUGGCAGCUGUAAUAAUGCC”, the “apparent Kd” value under setting [3] turned out to be 48.1 nM and the “apparent Kd” value under setting [4] was determined as 81.6 nM.

With “UUGGUACGACAGCUCAUAUAAGCAUGUGAUACCAGACUGGAAACAGUCCCUUGGCAGCACUUUACAUGAGGAUCACCCAUGUCGG”, the “apparent Kd” value by setting is: under setting [3], 221 nM; under setting [4], 191 nM.

Consider “AAUAAAUCACAUGAGGAUCACCCAUGUGAUACCAGCCUGGAAACAGGCCCUUGGCAGCACAUGAGGAUCACCCAUGUGCUAAAUA”, for which the “apparent Kd” value turned out to be 8.81 nM under setting [3] and 8.4 nM under setting [4].

For the sequence “CGAUGAUCGAGGGAUACCAGAAAUGGUAUUCCUUUAUUUCUUACAUGAGGAUCACCCAUGUUCCCUUGGCAGCUUUUGAUCAUCG”, the “apparent Kd” value under setting [3] stood at 86.5 nM and the “apparent Kd” value under setting [4] is 149 nM.

In the case of “AUACCUAGUGAGUCGUGUUUCUUUUCAGAUACCAGACUUUUCGUUGUCCCUUGGCAGCUGUUUUACAUGAGGAUCACCCAUGUUG”, the “apparent Kd” value was determined as 15.7 nM under setting [3] and 23.6 nM under setting [4].

As to “GACAUGAGGAUCACCCAUGUAUUGGGUGAUACCAGCCUGAAUCAUGGCCCUUGGCAGCACCGCGCUAACUUUAUGUUUGCGAACC”, the “apparent Kd” value under setting [1] is 49.7 nM and the “apparent Kd” value under setting [2] was determined as 160 nM.

Turning to “CAGCCUGGUUGGUAAAUCCCUCAUCGUGAUACCAGUCGAGUGAUCGACCCUUGGCAGCACAUGAGGAUCACCCAUGUGCUCGUAU”, the “apparent Kd” value was determined as 25.1 nM under setting [3] and 23.1 nM under setting [4].

Take “GCAAUACAUGAGGAUCACCCAUGUGCAGAUACCAGAGGUGUAUGCCUCCCUUGGCAGCUGCGACGCUCUGGCAUCUUGUGGGAUG”: the “apparent Kd” value under setting [1] came to 51.8 nM and the “apparent Kd” value under setting [2] came out at 48.8 nM.

As for “AACAUGAGGAUCACCCAUGUAAUAUGGGAUACCAGAGACGAAAGUCUCCCUUGGCAGCCCAAGCUGCUCCAUACGAAAGUAUGGU”, the “apparent Kd” value is, setting by setting: under setting [1], 65.2 nM; under setting [2], 18 nM.

For the sequence “GGCGGACUUAUAGAUACCAGCACAUGAGGAUCACCCAUGUAUGGUCGCACCUCAGUCCUGUGCCCUUGGCAGCUAUAAUAGAUUU”, the “apparent Kd” value came out at 19.7 nM under setting [3] and 115 nM under setting [4].

“AUAACAUGAGGAUCACCCAUGUAAGCAGAUACCAGCUAGGAAACUAGCCCUUGGCAGCUGCAAUCAUGGGUGUGGUAUCUGCUAA”: the “apparent Kd” value was 28.2 nM under setting [3] and 39.7 nM under setting [4].

Take “AUCUCGUUCAAUAUACCGCCUUGACUAGAUACCAGCAUGGACCCAUGCCCUUGGCAGCUGGACAUGAGGAUCACCCAUGUUUCAG”: the “apparent Kd” value is, setting by setting: under setting [1], 12.4 nM; under setting [2], 14.6 nM.

As for “UGACAUUGCUCAGAUACCAGACAUGAGGAUCACCCAUGUACCAAGAAAGUACAAUAAAAUGUCCCUUGGCAGCUGAGCAAUGUCU”, the “apparent Kd” value by setting is: under setting [3], 66.8 nM; under setting [4], 487 nM.

“AUCGUACCUAAUGAUACCAGCAAGUGAUCAUAACAUGAGGAUCACCCAUGUAAUCAGUGAUGCCCUUGGCAGCAUAAUCGAUACA”: the “apparent Kd” value by setting is: under setting [1], 146 nM; under setting [2], 88 nM.

For the sequence “ACGUCCGGAUUGAUCGUGGGCAUGGUCGAUACCAGUAUUUUAAUCUACCCUUGGCAGCGACAUGAGGAUCACCCAUGUGCGAUGA”, the “apparent Kd” value runs as follows: under setting [3], 16.9 nM; under setting [4], 42.6 nM.

As for “ACACAUGAGGAUCACCCAUGUCCAAUAGAUACCAGUGAUACGGUGCACCCUUGGCAGCUGUUGCUGAGUGAUGGUUCCCUCGGAA”, the “apparent Kd” value turned out to be 125 nM under setting [1] and 164 nM under setting [2].

For “ACAUCCAGAUUAAUCGUGGGCAUACUCGAUACCAGUAUUUUAAUCUACCCUUGGCAGCGACAUGAGGAUCACCCAUGUGCGAUGA”, the “apparent Kd” value by setting is: under setting [3], 12.8 nM; under setting [4], 21.1 nM.

With “ACAUGAAGAACAGCGGUGGGCGCGCUCGAUACCAGUAUUUUAACCUACCCUUGGCAGCGACAUGAGGAUCACCCAUGUGAGAUGA”, the “apparent Kd” value amounted to 17.3 nM under setting [3] and 26.9 nM under setting [4].

“AGCAUGUUAUCAGAUACCAGACAUCUUUUAAUACAUAUUACAUGAGGAUCACCCAUGUUGGUCCCUUGGCAGCUGAAAUAUUUCA”: the “apparent Kd” value reads like this: under setting [1], 256 nM; under setting [2], 80.5 nM.

As for “GGUCUGAAAACCGAUCAAAGAUCGGAAGAUACCAGAGGGUGAUCCCUCCCUUGGCAGCUUCACAUGAGGAUCACCCAUGUAGACC”, the “apparent Kd” value under setting [1] amounted to 192 nM and the “apparent Kd” value under setting [2] came to 151 nM.

With “UAAUAAAUAAGUGAUACCAGCGAGAAAACAUGAGGAUCACCCAUGUUCGCCCAUGUUAAGCGCCCUUGGCAGCACAAAUAUAAAA”, the “apparent Kd” value under setting [3] was determined as 26.1 nM and the “apparent Kd” value under setting [4] was determined as 84.9 nM.

Consider “AGCCCUGUGCUAGAUACCAGCUACAUGAGGAUCACCCAUGUGCGUCAGAAAUGACUGUGUAGCCCUUGGCAGCUAAAUGCAUGUA”, for which the “apparent Kd” value is, setting by setting: under setting [3], 11.8 nM; under setting [4], 28 nM.

As to “AAACGUUGCUCAGAUACCAGACAUGAGGAUCACCCAUGUACCAAGGUAAAGAAAUAACGUGUCCCUUGGCAGCUGAGCAACGAAA”, the “apparent Kd” value under setting [3] worked out at 11 nM and the “apparent Kd” value under setting [4] is 113 nM.

“GUGGAGACAUGAGAUACCAGUCUCUUUAACAUGAGGAUCACCCAUGUAAUGCUCCUCGGAGACCCUUGGCAGCUCAGUAUGAUGA”: the “apparent Kd” value came to 39.9 nM under setting [3] and 157 nM under setting [4].

Take “CGCAACCCUAAGGGAUUGUGGUUAUUAGAUACCAGUAUGAUGCAAUACCCUUGGCAGCUAAUACAUGAGGAUCACCCAUGUUGCG”: under setting [4], the “apparent Kd” value was determined as 59.5 nM.

In the case of “UCUGGGUCCGCAAGGACCUGGAGUUGCGAUACCAGCACGGUAACGUGCCCUUGGCAGCGCACAUGAGGAUCACCCAUGUGGUGUU”, the “apparent Kd” value was found to be 261 nM under setting [3] and 436 nM under setting [4].

As for “AAAUAGGUAGGAGAUACCAGAUACGUUAACAUGAGGAUCACCCAUGUGUAUGCACUUAGUGUCCCUUGGCAGCUCGAGGAUCUGG”, the “apparent Kd” value was 30.7 nM under setting [1] and 35.3 nM under setting [2].

With “GGCGGACUUAUAGAUACCAGCACAUGAGGAUCACCCAUGUUUGGUCGCACCUCAGUCCUGUGCCCUUGGCAGCUAUGAUAGAUUU”, the “apparent Kd” value turned out to be 17.3 nM under setting [3] and 95.1 nM under setting [4].

Regarding “ACAUGAGGAUCACCCAUGUUCCUCGCCGAUACCAGUGAAGAAGAACGCCCUUGGCAGCGGAAAGAAUAUAUUGGAGAUGAUAUAU”, the “apparent Kd” value is, setting by setting: under setting [3], 219 nM; under setting [4], 316 nM.

Consider “AUCAUGUAAUCAGAUACCAGACAUCUUUUAAUACAUAUUACAUGAGGAUCACCCAUGUUGGUCCCUUGGCAGCUGAAAUAUUUUU”, for which the “apparent Kd” value was found to be 197 nM under setting [1] and 86.8 nM under setting [2].

With “UUCUACAUGAGGAUCACCCAUGUAAACGAUACCAGACGAGUAUUAGUCCCUUGGCAGCGUAGAGUGUCGUUUAUAGUAGGAUACC”, under setting [1], the “apparent Kd” value is 22.7 nM.

Turning to “AGCGACAUGCGUGAUACCAGCUACAUGAGGAUCACCCAUGUAAGUAGGAAACUACUGUGUAGCCCUUGGCAGCACAAUGCAUGUC”, the “apparent Kd” value was 19.8 nM under setting [3] and 43.5 nM under setting [4].

For “UGGUACAUGAGGAUCACCCAUGUUCCAGAUACCAGUGUCCCGCUGCACCCUUGGCAGCUGGUGGCACAUGAGGAUCACCCAUGUG”, the “apparent Kd” value is, setting by setting: under setting [3], 15 nM; under setting [4], 17.1 nM.

Turning to “AUGUCGUUGAAUACAGCGGCAUGGAGUGAUACCAGAAUGAUCAAAUUCCCUUGGCAGCAUCACAUGAGGAUCACCCAUGUUCGAU”, the “apparent Kd” value is, setting by setting: under setting [1], 29.1 nM; under setting [2], 34.3 nM.

Take “CUGGCAGGAUGAUCCGCUGUCAGGGCUGAUACCAGCCACGAAAGUGGCCCUUGGCAGCAGCAAACAUGAGGAUCACCCAUGUAAA”: the “apparent Kd” value runs as follows: under setting [1], 144 nM; under setting [2], 266 nM.

As to “AACAUGAGGAUCACCCAUGUUUUAUGGGAUACCAGAGACGAAAGUCUCCCUUGGCAGCCCAAGCUGCUCCAUACGAAAGUAUGGU”, the “apparent Kd” value reads like this: under setting [1], 14.3 nM; under setting [2], 14 nM.

Consider “UCUUACUUGGUAGAUACCAGCGUGUUAUCUUUCUUUUGACAUGAGGAUCACCCAUGUAUAUGCCCUUGGCAGCUGCGUAGUGUGU”, for which the “apparent Kd” value by setting is: under setting [1], 33.7 nM; under setting [2], 32.5 nM.

Regarding “AUAACAUGAGGAUCACCCAUGUAGAGUGAUACCAGACUACGUAAUGUCCCUUGGCAGCACAAGUAAAGUUACGAAUAAUGAUAGA”, the “apparent Kd” value under setting [1] amounted to 179 nM and the “apparent Kd” value under setting [2] is 50.8 nM.

Turning to “UAUACAUGAGGAUCACCCAUGUGCCAUGAUACCAGACAUGAAAAUGUCCCUUGGCAGCAUGGUGAUUGUAUAGCGGGAAACCCGA”, the “apparent Kd” value by setting is: under setting [1], 160 nM; under setting [2], 196 nM.
